Tests used:
HT-22 [1] = experiment: Inhibition of mPTP in mouse HT22 cells assessed as reduction in amyloid beta-induced mitochondrial membrane damage at 10 uM incubated for 10 mins prior to amyloid beta-challenge measured every 1 hr for 3 hrs by JC-1 based fluorometric analysis; type: cell-based; set-up: scale not given: the % may be the effect or the level left
In short: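 HT-22 cells, 30,000 per well, seeded a day earlier, loaded with 7.5 μM JC-1 (final) in phenol red-free Opti-MEM for 1 h 15 min at 37 °C, then PBS-washed. Compound solution at 10 μM for 10 min at 37 °C, then amyloid beta 1–42 solution at 10 μM. Red (ex/em 530/580) and green (485/530) fluorescence read hourly for 3 h. Green/red ratio change normalised to vehicle as 100%.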

[2] = Cytotoxicity against mouse […] cells assessed as cell viability at 5 uM; type: cell-based; conditions: read-out: Activity
HT-22 [3] = experiment: Inhibition of mPTP in mouse HT22 cells assessed as recovery in amyloid beta-suppressed ATP level at 5 uM incubated for 10 mins prior to amyloid beta-challenge measured for 7 hrs relative to control; type: cell-based; set-up: scale not given: the % may be the effect or the level left
In short: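 HT-22 mouse hippocampal cells, grown in DMEM with 10% FBS at 37 °C and 5% CO2, were seeded the day before. Compound (10 µM solution) added 10 min before amyloid beta 1-42 (10 µM solution), then 7 h at 37 °C. Lysates normalised to equal protein by BCA, and ATP measured with a luciferase kit. % recovery is relative to the amyloid-treated vehicle. Viability is from ATP without amyloid beta.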

[4] = Cytotoxicity against mouse […] cells assessed as cell viability at 10 uM after 24 hrs by MTT assay; type: cell-based; conditions: read-out: Activity
HT-22 [5] = experiment: Neuroprotective activity against in mouse HT22 cells assessed as inhibition of amyloid beta-induced toxicity at 10 uM incubated for 10 mins prior to amyloid beta-challenge measured after 24 hrs by MTT assay; type: functional
In short: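 HT-22 mouse hippocampal cells (DMEM, 10% FBS), 5000 per well, seeded a day before. Compound solution at 10 μM added 10 min before amyloid beta 1–42 solution at 10 μM, then 24 h at 37 °C. MTT 2 h, then acidified Triton/isopropanol for 1 h at RT, A570. Vehicle subtracted; % inhibition versus Aβ-treated vehicle; viability from wells without Aβ.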

Structure (SMILES) | Activity (HT-22 [1]) | further results
FC(F)(F)c1cccc(/C=N/OC2CN3CCC2CC3)c1 (stereo not given) | 74% | 
Clc1cccc(COc2ccccc2/C=N/OC2CN3CCC2CC3)c1 (stereo not given) | 101% | 
Brc1ccccc1/C=N/OC1CN2CCC1CC2 (stereo not given) | 93% | 
COc1ccc(COc2ccccc2/C=N/OC2CN3CCC2CC3)cc1 (stereo not given) | 96% | 
CN1CCCC(O/N=C/c2ccccc2OCc2ccccc2)C1 (stereo not given) | 29% | viability at 5 µM ([2]; HT22 cells): 112%; Activity (HT-22 [3]): 15%
CN1CCC(O/N=C/c2ccccc2OCc2ccc(Cl)c(Cl)c2)C1 (stereo not given) | 57% | 
FC(F)(F)c1cccc(COc2ccccc2/C=N/OC2CN3CCC2CC3)c1 (stereo not given) | 90% | 
COc1ccccc1/C=N/OC1CCCN(C)C1 (stereo not given) | 257% | 
CN1CCC(O/N=C/c2ccccc2OCc2ccccc2)C1 (stereo not given) | 69% | 
FC(F)(F)c1ccccc1/C=N/OC1CN2CCC1CC2 (stereo not given) | 86% | 
COc1ccccc1/C=N/OC1CN2CCC1CC2 (stereo not given) | 71% | 
CC(C)N1CCC(O/N=C/c2ccccc2OCc2ccccc2)C1 (stereo not given) | 19% | viability at 5 µM ([2]; HT22 cells): 67%; Activity (HT-22 [3]): -93%
FC(F)(F)c1cccc(/C=N/OC2CCN(Cc3ccccc3)C2)c1 (stereo not given) | 123% | 
Fc1cccc(/C=N/OC2CN3CCC2CC3)c1 (stereo not given) | 92% | 
CN1CCCC(O/N=C/c2ccccc2OCc2ccc(Cl)cc2Cl)C1 (stereo not given) | 64% | 
CC(C)N1CCC(O/N=C/c2ccccc2OCc2ccc(Cl)cc2Cl)C1 (stereo not given) | 61% | 
COc1ccccc1/C=N/OC1CCN(C(C)C)C1 (stereo not given) | 55% | 
CC(C)N1CCC(O/N=C/c2cccc(C(F)(F)F)c2)C1 (stereo not given) | 54% | 
NC(=O)CN1CCCC1=O [PIRACETAM] | 40% | viability at 5 µM [2]: 88%; Activity (HT-22 [3]): 127%; viability at 24 h, 10 µM [4]: 132%; inhibition at 10 µM (HT-22 [5]): 29%
C(=N\OC1CN2CCC1CC2)/c1cccc(OCc2ccccc2)c1 (stereo not given) | 121% | 
Fc1ccccc1/C=N/OC1CN2CCC1CC2 (stereo not given) | 96% | 
Fc1cccc(COc2ccccc2/C=N/OC2CN3CCC2CC3)c1 (stereo not given) | 75% | 
FC(F)(F)c1ccc(COc2ccccc2/C=N/OC2CN3CCC2CC3)cc1 (stereo not given) | 85% | 
CN1CCCC(O/N=C/c2ccccc2OCc2cccc(F)c2)C1 (stereo not given) | 32% | viability at 5 µM ([2]; HT22 cells): 136%; Activity (HT-22 [3]): 9%
C(=N\OC1CN2CCC1CC2)/c1cccc(Oc2ccccc2)c1 (stereo not given) | 138% | 

Reference: ChEMBL document CHEMBL2331084, “Synthesis and evaluation of oxime derivatives as modulators for amyloid beta-induced mitochondrial dysfunction” (Eur J Med Chem, 2013)
